For orientation: Kd means the free concentration of one partner at which half of the binding sites on the other are occupied at equilibrium, for simple one-to-one binding. Read a high Kd as weaker binding.

Each structure is given as a SMILES string.

For the assay, the target named is T1, YfcG (Escherichia coli, UniProt P77526).
T1 sequence (P77526 1-215): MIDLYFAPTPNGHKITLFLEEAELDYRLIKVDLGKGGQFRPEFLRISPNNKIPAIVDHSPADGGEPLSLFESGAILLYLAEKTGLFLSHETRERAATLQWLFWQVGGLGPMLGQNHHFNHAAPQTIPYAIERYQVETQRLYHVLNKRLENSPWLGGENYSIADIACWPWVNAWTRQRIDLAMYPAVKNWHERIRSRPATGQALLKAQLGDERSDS
Kind of assay: intrinsic fluorescence titration. Type of assay: binding. In short, it runs like this:
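Purified enzyme titrated with thiol and disulfide ligands at 25 °C, monitoring the protein's intrinsic fluorescence; dissociation constants derived from the titration.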

As for `N[C@@H](CCC(=O)N[C@@H](CS(=O)(=O)O)C(=O)NCC(=O)O)C(=O)O` [GSO3^−], the Kd stood at 23 ± 5 µM.

The record behind these values is article PMC2996727 (Biochemistry, 2009).
